pIC50: −log10 of the molar value.
Biological target: T1, EhPSP (Entamoeba histolytica, UniProt N9V397)
T1 sequence (N9V397 1-205): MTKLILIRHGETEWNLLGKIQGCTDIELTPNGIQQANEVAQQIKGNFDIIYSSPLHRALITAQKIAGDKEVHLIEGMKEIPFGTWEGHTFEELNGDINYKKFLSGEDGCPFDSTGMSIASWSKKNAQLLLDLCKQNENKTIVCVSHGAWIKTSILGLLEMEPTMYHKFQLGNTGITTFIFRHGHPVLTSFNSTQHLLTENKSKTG
Test: In vitro enzyme inhibition assay of EhPSP phosphatase activity
Format: biochemical
Conditions: for inhibition of enzymatic activity (in words): 21 compounds tested
Summary of the method: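 Recombinant C-terminal 6X-His EhPSP, expressed in E. coli BL21 (DE3) and purified by Ni-NTA then size exclusion. Reaction in 50 mM HEPES-NaOH pH 8.0, 1 mM DTT, 1 mM EDTA, 25 μg enzyme. Compound preincubated 10 min RT, then OPLS added and run 2−5 min RT. Stopped with malachite green, A630 of released phosphate. % inhibition vs no-compound control, IC50 from log-concentration curve.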

pIC50 (IC50, OPLS 2.0 mM, compound 20 nM to 500 μM) | Structure (SMILES) | inhibition of enzymatic activity (in words)
– | O=S(=O)(O)c1ccc2c(S(=O)(=O)O)cccc2c1 [AE-562/12222184, 1,6-naphthalenedisulfonic acid] | displayed the inhibition of enzymatic activity
~3.43 | Cc1nc2ccc(CN(C)c3ccc(C(=O)N[C@@H](CCC(=O)O)C(=O)O)s3)cc2c(=O)[nH]1 [Raltitrexed, (2S)-2-[[5-[methyl-[(2-methyl-4-oxo-3H-quinazolin-6-yl)methyl]amino]thiophene-2-carbonyl]amino]pentanedioic acid] | displayed the inhibition of enzymatic activity

— publication PMC11223228 (ACS Omega, 2024)
